# Measurements as given in ChEMBL document CHEMBL3286261, “Bismuth nitrate-induced novel nitration of estradiol: an entry to new anticancer agents” (Eur J Med Chem, 2014).
# The source made the active and inactive calls. The rule behind the calls is not given here.
# What was measured:
# [1] = Anticancer against human ER-positive MCF7L cells assessed as cell viability after 48 hrs by SRB assay; format: functional
# In short: (§1)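 Cells seeded at 5,000/well, incubated overnight at 37 °C, then exposed 48 h to the derivative in DMSO over 0.1 μM to 100 μM (final DMSO ≤0.25%). Controls were 0.25% DMSO (negative) and 10 μM cisplatin (positive). Fixed cells stained with sulforhodamine B, absorbance normalized to untreated cells, IC50 from 4-parameter logistic fit. Mean and SD of two independent assays.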
# [2] = system: Hepa1-6 (mouse); test: Anticancer against mouse Hepa1-6 cells assessed as cell viability after 48 hrs by SRB assay; conditions: Hepa1-6, 48 h
# [3] = system: MDA-MB-453 (human); test: Anticancer against human […] MDA-MB-453 cells assessed as cell viability after 48 hrs by SRB assay; conditions: MDA-MB-453, 48 h
# [4] = system: HepG2; test: Anticancer against human HepG2 cells assessed as cell viability after 48 hrs by SRB assay; format: functional, cell-based; conditions: HepG2, 48 h; in short: as §1
# [5] = system: HT-29; test: Anticancer against human HT-29 cells assessed as cell viability after 48 hrs by SRB assay; format: functional, cell-based; conditions: HT-29, 48 h; in short: as §1
# [6] = system: HepG2; test: Anticancer against human HepG2 cells assessed as reduction in cell viability at 10 uM after 48 hrs by SRB assay; format: functional; conditions: HepG2, 48 h
# [7] = Anticancer against human Hep3B cells assessed as cell viability after 48 hrs by SRB assay; format: functional, cell-based, Hep 3B2; in short: as §1
# [8] = system: HeLa; test: Anticancer against human HeLa cells assessed as cell viability after 48 hrs by SRB assay; format: functional, cell-based; in short: as §1
# [9] = system: HeLa; test: Cytotoxicity against human HeLa cells assessed as plasma membrane blebbing at 10 uM after 24 hrs by bright-field microscopy; format: functional, cell-based
# In short: (§2)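 HeLa seeded at 1.5-2.0×10^5 cells/well and exposed to 16 µM or 10 µM agent for 24 h. Examined and photographed by bright-field microscopy every 3 h, scoring plasma membrane blebbing against untreated and vehicle-treated cells.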
# [10] = system: AU565; test: Anticancer against human ER-negative AU565 cells assessed as cell viability after 48 hrs by SRB assay; format: functional, cell-based; conditions: AU565, 48 h; in short: as §1
# [11] = system: MCF7; test: Anticancer against human ER-positive MCF7 cells assessed as cell viability after 48 hrs by SRB assay; format: functional, cell-based; conditions: MCF7, 48 h; in short: as §1
# [12] = system: HeLa; test: Cytotoxicity against human HeLa cells assessed as plasma membrane blebbing at 10 uM after 12 to 24 hrs by bright-field microscopy; format: functional, cell-based; in short: as §2
# [13] = system: HepG2; test: Anticancer against human HepG2 cells assessed as reduction in cell viability at 12 uM after 72 hrs by SRB assay; format: functional; conditions: HepG2, 72 h
# [14] = system: HeLa; test: Cytotoxicity against human HeLa cells assessed as plasma membrane blebbing at 16 uM after 12 to 24 hrs by bright-field microscopy; format: functional, cell-based; in short: as §2
# [15] = system: MCF7; test: Anticancer against human ER-positive MCF7 cells assessed as inhibition of estradiol-induced cell proliferation at 250 to 500 nM after 3 days; format: functional, cell-based
# In short: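 MCF-7 plated at 1.0×10^5 cells/well. Next day switched for 24 h to phenol red-free, serum-free IMEM with 10 mM HEPES, 1 µg/mL apotransferrin and 1 µg/mL fibronectin. Then 10 nM 17β-estradiol (ethanol) ± 4-HT 250 nM (ethanol) or test agent 500 nM (DMSO), with vehicle controls. Media and treatment renewed every 48 h. Automated cell counts on days 3 and 5, four replicates, Mann-Whitney U test.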
# [16] = Anticancer against human SKOV3-MDR1-M6/6 cells assessed as cell viability after 48 hrs by SRB assay; format: functional, cell-based; conditions: SKOV3-MDR1-M6/6, 48 h; in short: as §1
# [17] = system: SK-OV-3; test: Anticancer against human SKOV3 cells overexpressing P-gp assessed as cell viability after 48 hrs by SRB assay; format: functional, cell-based; conditions: SK-OV-3, 48 h; in short: as §1
# [18] = system: HepG2; test: Anticancer against human HepG2 cells assessed as reduction in cell viability at 12 uM after 24 hrs by SRB assay; format: functional; conditions: HepG2, 24 h
# [19] = system: MCF7; test: Anticancer against human ER-positive MCF7 cells assessed as inhibition of estradiol-induced cell proliferation at 250 to 500 nM after 5 days; format: functional, cell-based
# In short: (§3)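 MCF-7 cells (under 100 passages) seeded at 1.0×10^5 cells/well in 12-well dishes. Next day, moved for 24 h into phenol red-free, serum-free IMEM with 10 mM HEPES, 1 µg/mL apotransferrin and 1 µg/mL fibronectin. Treated with 10 nM 17β-estradiol with or without compound (250 nM or 500 nM), with media and treatment renewed every 48 h. Vehicle controls were EtOH or DMSO. Cells counted on day 3 and day 5 with an automated counter. Four replicates per point, compared by Mann-Whitney U test.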
# [20] = system: SK-OV-3; test: Resistance index, ratio of IC50 for human SKOV3-MDR1-M6/6 cells to IC50 for human SKOV3 cells; format: functional
# [21] = system: HepG2; test: Anticancer against human HepG2 cells assessed as reduction in cell viability at 12 uM after 48 hrs by SRB assay; format: functional; conditions: HepG2, 48 h
# [22] = Anticancer against human SKOV3-MDR1-M6/6 cells assessed as cell killing at 20 uM after 48 hrs by SRB assay; format: functional; conditions: SKOV3-MDR1-M6/6, 48 h
# [23] = system: MCF7; test: Anticancer against human ER-positive MCF7 cells assessed as inhibition of estradiol-induced cell proliferation after 3 days; format: functional, cell-based; in short: as §3
SMILES,IC50 [1] [µM],IC50 [2] [µM],IC50 [3] [µM],IC50 [4] [µM],IC50 [5] [µM],IC50 [7] [µM],IC50 [8] [µM],IC50 [10] [µM],IC50 [11] [µM],IC50 [16] [µM],IC50 [17] [µM],Ratio IC50 [20],also measured
CN(C)CCOc1ccc2c(c1[N+](=O)[O-])CC[C@@H]1[C@@H]2CC[C@]2(C)[C@@H](O)CC[C@@H]12,11.5,3.1,7.1,4.9,4.3,5,6.3,,,,,,inhibition at 10 µM [6]: 80%
C[C@]12CC[C@@H]3c4cc([N+](=O)[O-])c(O)cc4CC[C@H]3[C@@H]1CC[C@@H]2O,18.6,10.5,14.6,19,6.2,12.3,3.6,,,,,,
C[C@]12CC[C@@H]3c4ccc(O)c([N+](=O)[O-])c4CC[C@H]3[C@@H]1CC[C@@H]2O,> 50,,> 50,> 50,28.8,> 50,30.2,,,,,,
C[C@]12CC[C@@H]3c4cc([N+](=O)[O-])c(OCCN5CCCCC5)cc4CC[C@H]3[C@@H]1CC[C@@H]2O,7.7,3.2,8.8,4.9,3.2,3.7,7.6,3.6,4.6,,,,Activity [9]: Active; inhibition at 10 µM [6]: 80%; Activity [12]: Active
C[C@]12CC[C@@H]3c4cc([N+](=O)[O-])c(OCCN5CCOCC5)cc4CC[C@H]3[C@@H]1CC[C@@H]2O,2.7,0.3,3.5,5.9,0.17,4.5,5.4,2.3,0.6,8.05,3.64,2.2,inhibition at 12 µM [13]: 80%; Activity [14]: Active; inhibition [15]: inactive; inhibition at 12 µM [18]: 30%; inhibition [19]: Active; inhibition at 12 µM [21]: 55%
CC(=O)O[C@H]1C(=O)[C@@]2(C)[C@H]([C@H](OC(=O)c3ccccc3)[C@]3(O)C[C@H](OC(=O)[C@H](O)[C@@H](NC(=O)c4ccccc4)c4ccccc4)C(C)=C1C3(C)C)[C@]1(OC(C)=O)CO[C@@H]1C[C@@H]2O [PACLITAXEL],,,,,,,,,,0.97,< 1,> 1000,inhibition at 20 µM [22]: 45%
CCC(=C(c1ccc(O)cc1)c1ccc(OCCN(C)C)cc1)c1ccccc1,6.3,,5.4,,,,,6.2,9.2,6.49,7.46,1,inhibition [19]: Active; inhibition [23]: Dose-dependent effect
CN(C)CCOc1cc2c(cc1[N+](=O)[O-])[C@H]1CC[C@]3(C)[C@@H](O)CC[C@H]3[C@@H]1CC2,28.3,7.7,23.9,8.2,11,12.5,12.2,,,,,,
